Measurements as given in ChEMBL document CHEMBL1127818, “Identification of L-tryptophan derivatives with potent and selective antagonist activity at the NK1 receptor” (J Med Chem, 1994).

Columns and labels:
Neuromedin-K receptor = molecular target: T1, Neuromedin-K receptor (Homo sapiens, UniProt P29371); test: Affinity to NK3 receptors assayed by displacement of [125I]-Bolton-Hunter labeled eledoisin radioligand
T1 sequence (P29371 whole entry): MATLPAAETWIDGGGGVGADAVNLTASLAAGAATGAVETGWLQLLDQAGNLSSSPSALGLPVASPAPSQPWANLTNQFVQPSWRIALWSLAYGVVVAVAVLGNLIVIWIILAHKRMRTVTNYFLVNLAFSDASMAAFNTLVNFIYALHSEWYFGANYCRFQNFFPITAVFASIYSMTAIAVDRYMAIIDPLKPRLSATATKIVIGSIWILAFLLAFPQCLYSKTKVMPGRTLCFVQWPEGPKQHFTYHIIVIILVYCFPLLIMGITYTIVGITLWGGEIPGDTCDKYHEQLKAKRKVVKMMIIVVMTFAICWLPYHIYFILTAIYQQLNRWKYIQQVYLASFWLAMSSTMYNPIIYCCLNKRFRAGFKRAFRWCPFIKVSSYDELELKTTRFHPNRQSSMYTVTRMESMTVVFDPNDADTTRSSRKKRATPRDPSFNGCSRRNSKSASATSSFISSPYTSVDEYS
Method in brief: (§1)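 Cloned human NK2 or NK3 receptors stably expressed in CHO cells. Radioligand displacement with [125I]neurokinin A for NK2 and [125I]Bolton-Hunter labeled eledoisin for NK3; IC50 reported.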

Substance-K receptor = molecular target: T2, Substance-K receptor (Homo sapiens, UniProt P21452); test: Binding affinity to the NK2 receptor assayed by displacement of [125I]-Neurokinin A; method in brief: as §1
T2 sequence (P21452 whole entry): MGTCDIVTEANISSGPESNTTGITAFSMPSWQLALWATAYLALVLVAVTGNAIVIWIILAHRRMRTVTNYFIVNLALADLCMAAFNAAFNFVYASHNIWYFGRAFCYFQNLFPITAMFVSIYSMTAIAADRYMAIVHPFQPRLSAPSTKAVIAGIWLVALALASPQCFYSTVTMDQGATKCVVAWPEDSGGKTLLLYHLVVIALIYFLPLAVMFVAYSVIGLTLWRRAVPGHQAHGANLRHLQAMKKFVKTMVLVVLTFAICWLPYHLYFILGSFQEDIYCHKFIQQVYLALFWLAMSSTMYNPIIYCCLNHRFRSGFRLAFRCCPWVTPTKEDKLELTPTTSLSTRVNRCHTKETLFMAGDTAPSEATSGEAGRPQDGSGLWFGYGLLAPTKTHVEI

Substance-P receptor = Substance-P receptor (Homo sapiens, UniProt P25103); test: Binding affinity towards cloned neurokinin 1 receptor, based on the displacement of [125I]-labeled substance P
Chain of Substance-P receptor (P25103 whole entry): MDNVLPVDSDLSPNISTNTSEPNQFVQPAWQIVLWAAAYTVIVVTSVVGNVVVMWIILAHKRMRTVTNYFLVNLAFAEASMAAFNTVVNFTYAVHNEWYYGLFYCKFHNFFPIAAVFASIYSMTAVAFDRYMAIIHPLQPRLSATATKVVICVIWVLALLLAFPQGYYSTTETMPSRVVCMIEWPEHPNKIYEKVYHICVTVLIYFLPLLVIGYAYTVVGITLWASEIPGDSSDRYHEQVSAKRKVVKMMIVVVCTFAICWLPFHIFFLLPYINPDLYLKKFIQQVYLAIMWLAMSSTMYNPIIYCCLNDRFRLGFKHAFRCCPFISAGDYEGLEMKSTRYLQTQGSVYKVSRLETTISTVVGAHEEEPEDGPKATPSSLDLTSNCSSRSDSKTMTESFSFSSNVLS

Cavia porcellus [1] = species on record: Cavia porcellus; test: Inhibitory dose against substance P induced extravasation in the guinea pig; conditions: read-out: ID50
Cavia porcellus [2] = species on record: Cavia porcellus; test: animal or person; conditions: po, read-out: Inhibition

Row | SMILES | IC50 (Neuromedin-K receptor) [µM] | IC50 (Substance-K receptor) [µM] | IC50 (Substance-P receptor) [µM] | ED50 (Cavia porcellus [1]) [mg/kg] | inhibition in vivo at 30 mg/kg (Cavia porcellus [2]) [%]
1 | CNC(=O)N[C@@H](Cc1c[nH]c2ccccc12)C(=O)OCc1cc(C)cc(C)c1 | > 5 | > 5 | 0.103 |  | 
2 | CC(=O)N[C@@H](Cc1c[nH]c2ccccc12)C(=O)OCc1cc(C(F)(F)F)cc(C(F)(F)F)c1 [L-732138] | > 5 | > 5 |  | 8 | 22
3 | O=C(N[C@@H](Cc1c[nH]c2ccccc12)C(=O)OCc1ccc(C(F)(F)F)cc1)c1ccccc1 | > 5 | > 5 | 2.15 |  | 
4 | O=C(N[C@@H](Cc1c[nH]c2ccccc12)C(=O)OCc1cccc(C(F)(F)F)c1)c1ccccc1 | > 5 | > 5 | 0.062 |  | 
5 | CC(=O)N[C@@H](Cc1csc2ccccc12)C(=O)OCc1cc(C(F)(F)F)cc(C(F)(F)F)c1 (racemic) [L-709400] | > 5 | > 5 | 0.008 |  | 
6 | Cc1cc(C)cc(COC(=O)[C@H](Cc2c[nH]c3ccccc23)NC(=O)OC(C)(C)C)c1 | > 5 | > 5 |  |  | 
7 | Cc1cc(C)cc(COC(=O)[C@H](Cc2c[nH]c3ccccc23)[N+](C)(C)C)c1 | > 5 | > 5 |  |  | 
8 | Cc1cc(C)cc(COC(=O)[C@@H](N)Cc2c[nH]c3ccccc23)c1 | > 5 | > 5 |  |  | 
9 | Cc1cc(C)cc(COC(=O)[C@H](Cc2c[nH]c3ccccc23)N(C)C)c1 | > 5 | > 5 |  |  | 
10 | O=C(N[C@@H](Cc1c[nH]c2ccccc12)C(=O)OCc1cc(C(F)(F)F)cc(C(F)(F)F)c1)c1ccccc1 | > 5 | > 5 | 0.0027 |  | 
11 | CC(=O)N[C@@H](Cc1ccccc1)C(=O)OCc1cc(C)cc(C)c1 | > 5 | > 5 | 0.433 |  | 
12 | Cc1cc(C)cc(COC(=O)C(Cc2c[nH]c3ccccc23)NC(=O)c2ccccc2)c1 (single isomer, unassigned) | > 5 | > 5 |  |  | 
13 | O=C(N[C@@H](Cc1c[nH]c2ccccc12)C(=O)OCc1ccc(Cl)cc1)c1ccccc1 | > 5 | > 5 | 0.243 |  | 
14 | COc1ccccc1COC(=O)[C@H](Cc1c[nH]c2ccccc12)NC(=O)OC(C)(C)C | > 5 | > 5 |  |  | 
15 | CCN[C@@H](Cc1c[nH]c2ccccc12)C(=O)OCc1ccccc1 | > 5 | > 5 |  |  | 
16 | O=C(N[C@@H](Cc1c[nH]c2ccccc12)C(=O)OCc1ccccc1Cl)c1ccccc1 | > 5 | > 5 |  |  | 
17 | COC(=O)N[C@@H](Cc1c[nH]c2ccccc12)C(=O)OCc1cc(C)cc(C)c1 | > 5 | > 5 | 0.087 |  | 
18 | Cc1cc(C)cc(COC(=O)[C@H](Cc2c[nH]c3ccccc23)NC(=O)c2ccccc2)c1 | > 5 | > 5 | 0.022 |  | 
19 | N[C@@H](Cc1c[nH]c2ccccc12)C(=O)OCc1ccccc1 | > 5 | > 5 |  |  | 
20 | CC(C)(C)OC(=O)N[C@@H](Cc1c[nH]c2ccccc12)C(=O)OCc1ccccc1 | > 5 | > 5 |  |  | 
21 | COc1ccc(COC(=O)[C@H](Cc2c[nH]c3ccccc23)NC(=O)c2ccccc2)cc1 | > 5 | > 5 | 5.5 |  | 
22 | COc1cccc(COC(=O)[C@H](Cc2c[nH]c3ccccc23)NC(=O)c2ccccc2)c1 | > 5 | > 5 | 0.76 |  | 
23 | CC(=O)N[C@@H](Cc1cccc2ccccc12)C(=O)OCc1cc(C)cc(C)c1 | > 5 | > 5 | 0.153 |  | 
24 | CC(=O)N[C@@H](Cc1ccc2ccccc2c1)C(=O)OCc1cc(C)cc(C)c1 | > 5 | > 5 | 0.138 |  | 
25 | CC(=O)N[C@@H](Cc1n[nH]c2ccccc12)C(=O)OCc1cc(C(F)(F)F)cc(C(F)(F)F)c1 (racemic) | > 5 | > 5 | 0.197 |  | 
26 | CC(=O)N[C@@H](Cc1ccc(Cl)c(Cl)c1)C(=O)OCc1cc(C)cc(C)c1 (racemic) | > 5 | > 5 | 0.03 |  | 
27 | O=C(N[C@@H](Cc1c[nH]c2ccccc12)C(=O)OCc1cccc(Cl)c1)c1ccccc1 | > 5 | > 5 | 1.05 |  | 
28 | O=C(N[C@@H](Cc1c[nH]c2ccccc12)C(=O)OCc1ccccc1C(F)(F)F)c1ccccc1 | > 5 | > 5 | 0.183 |  | 
29 | CC(=O)N[C@@H](Cc1c[nH]c2ccccc12)C(=O)OCc1cc(C)cc(C)c1 [L-708568] | > 5 | > 5 |  |  | 
30 | COc1ccccc1COC(=O)[C@H](Cc1c[nH]c2ccccc12)NC(=O)c1ccccc1 | > 5 | > 5 | > 0.1 |  | 
